We go through ten compounds from ChEMBL document CHEMBL1121447, “Pronounced pharmacological differences arising from minor structural changes in conformationally defined amphetamine analogues. Comparative evaluation of endo- and exo-2-amino- and endo- and exo-2-(methylamino)benzobicyclo[2.2.1]heptene and -benzobicylco[2.2.2]octene analogues. Conformationally …” (J Med Chem, 1980).

What all share (assay type): functional, organism-based
Assay [1] is filed under the species Rattus norvegicus. The assay is described as follows: Effective concentration was measured for the release of accumulated [3H]dopamine from chopped striatum of rat. In a few lines:
(§1)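 Chopped rat cortex (NE) or corpus striatum (DA) from untreated rats loaded with 10^-6 M [3H]NE or [3H]dopamine, then washed. Exposed to drug (10^-7 to 10^-3 M) for 30 min, then centrifuged. Amines separated from deaminated metabolites on Dowex 50 Na+ and counted by scintillation with recovery correction. Release = % of total label found in medium. EC50 = half-maximal concentration; 3-4 experiments.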

The species named for assay [2] is Rattus norvegicus. Briefly: Inhibitory concentration against uptake of [3H]NE into chopped cerebral cortical tissue from rat brain. Put shortly: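 Chopped rat cerebral cortex preincubated 10 min at 37 °C in physiological salt solution (95% O2-5% CO2) with drug at 10^-8 to 10^-3 M. [3H]NE then added to 10^-7 M final. Uptake stopped by centrifugation. Tissue ethanol extract and medium counted by scintillation. Inhibition taken as % of control; 3-4 experiments.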

For assay [3], the species on record is Rattus norvegicus. The assay is described as follows: Effective concentration was measured for the release of accumulated [3H]NE from chopped cortex of rat. In a few lines: as §1

Molecules are shown by their SMILES.

Turning to `N[C@H]1CC2C[C@@H]1c1ccccc12`, the EC50 in the assay listed under Rattus norvegicus [1] (Rattus norvegicus) came to 794 µM; in the assay filed under Rattus norvegicus [3] (Rattus norvegicus), 630 µM. The same compound had an IC50 in the assay filed under Rattus norvegicus [2] (Rattus norvegicus, Brain) of 100 µM.
For `N[C@@H]1CC2C[C@@H]1c1ccccc12` the same measures were 185 µM, 16 µM and 1.1 µM.
Take `NC1CC2CCC1c1ccccc12` (stereo in doubt; 1a): the results for the EC50 in the assay filed under Rattus norvegicus [1] and in the assay filed under Rattus norvegicus [3] were 192 µM and 147 µM, respectively. The 50% inhibitory concentration (IC50) in the assay listed under Rattus norvegicus [2] came out at 0.8 µM.
For `CNC1CC2CCC1c1ccccc12` (stereo in doubt; 1b) the same measures were 185 µM, 178 µM and 0.8 µM.
For `NC1CC2CCC1c1ccccc12` (stereo in doubt; 2a) the same measures were 681 µM, 1000 µM and 39 µM.
The corresponding values for `CNC1CC2CCC1c1ccccc12` (stereo in doubt; 2b) are more than 1000 µM, more than 1000 µM and 48 µM.
On to `CNC1CC2CC1c1ccccc12` (stereo in doubt; 3b), for which the EC50 stood at 271 µM in the assay filed under Rattus norvegicus [1] and 450 µM in the assay listed under Rattus norvegicus [3]. This compound also returned a concentration for half-maximal inhibition (IC50) in the assay listed under Rattus norvegicus [2] of 1.8 µM.
As for `CNC1CC2CC1c1ccccc12` (stereo in doubt; 4b), the concentration giving a half-maximal response (EC50) in the assay listed under Rattus norvegicus [1] and in the assay filed under Rattus norvegicus [3] was more than 1000 µM each time. The compound also had a concentration for half-maximal inhibition (IC50) in the assay filed under Rattus norvegicus [2] of 369 µM.
Take `C[C@H](N)Cc1ccccc1` [DEXTROAMPHETAMINE]: the figures for the EC50 in the assay filed under Rattus norvegicus [1] (Rattus norvegicus) and in the assay filed under Rattus norvegicus [3] (Rattus norvegicus) were 11 µM and 0.8 µM, respectively. This compound also yielded a concentration for half-maximal inhibition (IC50) in the assay filed under Rattus norvegicus [2] (Rattus norvegicus, Brain) of 0.2 µM.
The corresponding values for `C[C@@H](N)Cc1ccccc1` [LEVAMFETAMINE] are 61 µM, 1.7 µM and 0.5 µM.

As usually defined, the EC50 is the concentration that produces a half-maximal response. Usually IC50 stands for the concentration needed to halve the response being measured.
